From ChEMBL document CHEMBL1146074, “Design and synthesis of 1-indol-1-yl-propan-2-ones as inhibitors of human cytosolic phospholipase A2alpha” (J Med Chem, 2006)
Calls of active or inactive are those of the source. No cut-off for these calls is given here.

Legend:
[1] = target: T1, Cytosolic phospholipase A2 (Homo sapiens) (UniProt P47712); experiment: Inhibition of human isolated cPLA2-alpha by vesicle assay at 10 uM
T1 sequence (whole entry): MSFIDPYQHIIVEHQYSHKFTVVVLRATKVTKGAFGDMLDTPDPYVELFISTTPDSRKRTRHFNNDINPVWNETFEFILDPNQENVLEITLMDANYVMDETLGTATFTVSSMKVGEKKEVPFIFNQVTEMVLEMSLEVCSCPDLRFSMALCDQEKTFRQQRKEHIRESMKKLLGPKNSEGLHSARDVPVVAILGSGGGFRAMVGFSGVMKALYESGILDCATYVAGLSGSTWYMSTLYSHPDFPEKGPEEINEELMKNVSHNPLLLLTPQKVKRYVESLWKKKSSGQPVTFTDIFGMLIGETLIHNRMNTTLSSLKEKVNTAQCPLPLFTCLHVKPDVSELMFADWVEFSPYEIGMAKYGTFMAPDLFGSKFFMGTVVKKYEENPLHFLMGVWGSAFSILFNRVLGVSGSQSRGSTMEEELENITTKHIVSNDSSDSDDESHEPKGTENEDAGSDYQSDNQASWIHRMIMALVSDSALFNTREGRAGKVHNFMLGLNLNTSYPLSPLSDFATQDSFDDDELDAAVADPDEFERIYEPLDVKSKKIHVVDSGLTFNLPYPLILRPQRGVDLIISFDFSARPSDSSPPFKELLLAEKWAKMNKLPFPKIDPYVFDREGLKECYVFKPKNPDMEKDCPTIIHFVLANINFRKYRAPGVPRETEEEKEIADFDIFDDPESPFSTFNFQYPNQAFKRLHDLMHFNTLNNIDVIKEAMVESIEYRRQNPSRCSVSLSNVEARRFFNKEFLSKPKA

[2] = target: T1, Cytosolic phospholipase A2 (Homo sapiens); experiment: Inhibition of cPLA2-alpha activity assessed by A23187-induced arachidonic acid release in human platelet at 10 uM; type: functional
In short: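 Intact human platelets, with the dual cyclooxygenase/12-lipoxygenase inhibitor ETYA added, stimulated with calcium ionophore A23187 (1 µM final) for 1 min. Arachidonic acid released was measured by reversed-phase HPLC with UV at 200 nm, using 3-(4-decyloxyphenyl)propanoic acid as internal standard. Percent inhibition was read at 10 µM test compound. Cell lysis was checked by turbidimetry.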

[3] = target: T2, Cytosolic phospholipase A2 (Homo sapiens, UniProt P47712); experiment: Inhibition of human isolated cPLA2-alpha by vesicle assay
T2 sequence (P47712 whole entry): T1 sequence (whole entry)
In short: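 Test compounds were at most 10 µM. Arachidonic acid formed was cleaned up by solid-phase extraction and quantified by reversed-phase HPLC with UV at 200 nm. IC50 values are means of at least two independent determinations.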

[4] = target: T2, Cytosolic phospholipase A2; experiment: Inhibition of cPLA2alpha activity assessed by A23187-induced arachidonic acid release in human platelet; type: functional
In short: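 Intact human platelets stimulated with calcium ionophore A23187 (1 µM final) for 1 min, with ETYA added to block cyclooxygenase-1 and 12-lipoxygenase. Released arachidonic acid was measured by RP18 HPLC (acetonitrile/10 mM ammonium phosphate pH 7.4, 50:50) with UV at 200 nm, using an internal standard. IC50 values are means of at least two independent determinations.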

[5] = target: T2, Cytosolic phospholipase A2; experiment: Inhibition of cPLA2-alpha activity assessed by TPA-induced arachidonic acid release in human platelet; type: functional
In short: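 Intact human platelets stimulated with TPA (2 µM final) for 60 min, with the cyclooxygenase/12-lipoxygenase inhibitor ETYA added. Released arachidonic acid was quantified by RP18 HPLC with UV at 200 nm, using an internal standard. Parallel incubations without TPA were used to calculate specific hydrolysis. IC50 values are means of at least two independent determinations.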

| inhibition [1] | inhibition [2] | SMILES | IC50 [3] | IC50 [4] | IC50 [5] |
| --- | --- | --- | --- | --- | --- |
|  |  | CCCCCCCCc1ccc(OCC(=O)Cn2cc(C(C)(C)C)c3cc(C(=O)O)ccc32)cc1 | 340 nM | 3300 nM | 230 nM |
|  |  | CCCCCCCCCCOc1ccc(OCC(=O)Cn2cc(C(=O)OC)c3cc(C(=O)O)ccc32)cc1 | 4.3 nM | 570 nM | 0.9 nM |
| inactive | inactive | CCCCCCCCc1ccc(OCC(=O)Cn2ccc3cc(Cl)ccc32)cc1 |  |  |  |
| 40% | 40% | CCCCCCCCc1ccc(OCC(=O)Cn2cc(C(=O)O)c3ccccc32)cc1 |  |  |  |
| inactive |  | CCCCCCCCc1ccc(OCC(=O)Cn2c(C(=O)O)cc3ccccc32)cc1 |  | 8000 nM |  |
|  |  | CCCCCCCCc1ccc(OCC(=O)Cn2ccc3cc(C(=O)O)ccc32)cc1 |  | 410 nM | 18 nM |
| inactive | inactive | CCCCCCCCc1ccc(OCC(=O)Cn2ccc3cc(C)ccc32)cc1 |  |  |  |
|  |  | CCCCCCCCCCOc1ccc(OCC(=O)COc2ccc(C(=O)O)cc2)cc1 |  | 250 nM |  |
|  |  | CCCCCCCCc1ccc(OCC(=O)Cn2ccc3cc(C(N)=O)ccc32)cc1 | 120 nM | 770 nM |  |
|  |  | CCCCCCCCc1ccc(OCC(=O)Cn2cc(C=O)c3cc(C(=O)O)ccc32)cc1 | 16 nM | 380 nM | 9.7 nM |
| inactive | 37% | CCCCCCCCc1ccc(OCC(=O)Cn2ccc3cc(OC)ccc32)cc1 |  |  |  |
|  |  | CCCCCCCCc1ccc(OCC(=O)Cn2cc(C(=O)OC)c3cc(C(=O)O)ccc32)cc1 | 4.9 nM | 1400 nM | 1.1 nM |
|  |  | CCCCCCCCc1ccc(OCC(=O)Cn2ccc3cc(C=O)ccc32)cc1 | 4300 nM | 4900 nM |  |
|  |  | CCCCCCCCc1ccc(OCC(=O)Cn2cc(C(=O)O)c3cc(C(=O)O)ccc32)cc1 | 890 nM | 6500 nM | 560 nM |
|  |  | CCCCCCCCc1ccc(OCC(=O)Cn2cc(Cl)c3cc(C(=O)O)ccc32)cc1 | 110 nM | 1500 nM | 120 nM |
| 36% | 40% | CCCCCCCCc1ccc(OCC(=O)Cn2ccc3cc(C(=O)OC)ccc32)cc1 |  |  |  |
|  |  | CCCCCCCCc1ccc(OCC(=O)Cn2cc(C(C)=O)c3cc(C(=O)O)ccc32)cc1 | 16 nM | 1000 nM | 6.4 nM |
|  |  | CCCCCCCCCCOc1ccc(OCC(=O)Cn2ccc3cc(C(=O)O)ccc32)cc1 | 20 nM | 210 nM | 7.8 nM |
|  |  | CCCCCCCCc1ccc(OCC(=O)Cn2ccc3ccc(C(=O)O)cc32)cc1 | 1100 nM | 4700 nM |  |
| inactive | 43% | CCCCCCCCc1ccc(OCC(=O)Cn2ccc3ccccc32)cc1 |  |  |  |
|  |  | CCCCCCCCc1ccc(OCC(=O)Cn2cc(C#N)c3cc(C(=O)O)ccc32)cc1 | 15 nM | 370 nM | 11 nM |

| SMILES | inhibition [1] | inhibition [2] | IC50 [3] | IC50 [4] | IC50 [5] |
| --- | --- | --- | --- | --- | --- |
| CCCCCCCCc1ccc(OCC(=O)Cn2ccc3cc(C#N)ccc32)cc1 | 25% | 46% |  |  |  |
| CCCCCCCCc1ccc(OCC(=O)Cn2ccc3c(C(=O)O)cccc32)cc1 | 40% | 40% |  |  |  |
